{"source": "paper PMC11408689", "about": "(Nature Communications, 2024)", "key": {"GRP78-NBD [1]": {"target": "T1, GRP78-NBD (Homo sapiens, UniProt P11021)", "T1 sequence (P11021 26-382)": "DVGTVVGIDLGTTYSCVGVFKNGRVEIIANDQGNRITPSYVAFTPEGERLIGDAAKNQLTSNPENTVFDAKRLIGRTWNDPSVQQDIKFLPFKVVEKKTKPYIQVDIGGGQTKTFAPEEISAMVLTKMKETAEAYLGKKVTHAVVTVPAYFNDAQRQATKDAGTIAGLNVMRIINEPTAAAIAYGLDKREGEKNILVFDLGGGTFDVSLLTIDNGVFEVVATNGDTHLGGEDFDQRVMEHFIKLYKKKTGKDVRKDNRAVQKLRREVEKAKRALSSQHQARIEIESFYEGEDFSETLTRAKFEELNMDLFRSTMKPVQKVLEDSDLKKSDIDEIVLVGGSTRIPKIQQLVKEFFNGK", "assay": "SEC-SAXS of GRP78-NBD and its complexes with CDNF or C-CDNF", "type": "binding", "method_in_brief": "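Recombinant human proteins expressed in E. coli: CDNF in T7 Shuffle Express (to keep disulfides), GRP78-NBD in BL21 Star (DE3). In-line SEC-SAXS used 10 μl at ~10 mg/ml on Superdex 200 Increase at 0.35 ml/min and 20 °C, in PBS pH 7.2 with 1.5% glycerol. Data were collected at EMBL P12 (Pilatus 6M) in a 1 mm quartz capillary.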"}, "nucleus-localized ATF6": {"test_system": "nucleus-localized ATF6", "assay": "UPR marker nucleus-localized ATF6 in TH-positive neurons after MPP+ injury", "type": "cell-based, rat", "method_in_brief": "(§1)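 Rat primary mesencephalic neurons were pretreated with test compound (PBS stock diluted in medium) from 4 h before injury. They were then exposed on DIV6 to 4 µM MPP+ for 48 h, six wells per condition. Fixed cells were double-stained for TH plus phospho-IRE1α, ATF4 or ATF6, with Hoechst nuclear counterstain. Twenty 10x images per well were analysed automatically for TH/phospho-IRE1α overlap or stained nuclei in TH+ cells. Results are % vs control; one-way ANOVA with Dunnett's test.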"}, "phosphorylated IRE1α": {"test_system": "phosphorylated IRE1α", "assay": "UPR marker phospho-IRE1α in TH-positive neurons after MPP+ injury", "type": "cell-based, rat", "conditions": "for UPR modulating effect on IRE1α pathway: compared to wild-type C-CDNF", "method_in_brief": "as §1"}, "nucleus-localized ATF4": {"test_system": "nucleus-localized ATF4", "assay": "UPR marker nucleus-localized ATF4 in TH-positive neurons after MPP+ injury", "type": "cell-based, rat", "conditions": "for UPR modulating effect on PERK/ATF4 pathway: compared to wild-type C-CDNF", "method_in_brief": "as §1"}, "GRP78-NBD [2]": {"test_system": "GRP78-NBD", "conditions": "crystal structure; cited from earlier work"}, "[3]": {"test_system": "α-synuclein (aSyn) aggregates in dopamine neurons", "assay": "α-synuclein", "type": "cell-based, rat", "method_in_brief": "(§2)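 Rat primary mesencephalic neurons were used. On DIV6, medium (Neurobasal, B27, BDNF, GDNF) was replaced with medium containing 4 µM MPP+ for 48 h. Test compound, from PBS stocks diluted in medium, was added 4 h before MPP+. Six wells per condition; fixed, then immunostained for TH and α-synuclein. Twenty 10x images per well, automated count of TH+ neurons and TH/aSyn overlap area. Reported as % of untreated control; one-way ANOVA with Dunnett's test.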"}, "GRP78-NBD [4]": {"target": "T1, GRP78-NBD", "assay": "Spectral shift binding assay", "conditions": "ligand up to 100 μM; 25 °C", "method_in_brief": "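Tag-free GRP78-NBD (His-tagged, expressed in E. coli BL21 Star (DE3), cobalt-affinity purified, TEV-cleaved, SEC-polished) labelled with NT-650-NHS, held at 10 nM. Ligand serial dilutions were made in PBS pH 7.2 with 0.05% Tween 20, giving 100 μM to 3.05 nM final. Read on Monolith X at 25 °C, 100% LED, as the 670/650 nm ratio. Amplitude is the unbound-to-bound plateau difference.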"}, "[5]": {"test_system": "TH-positive dopamine neurons (rat primary mesencephalic neurons)", "type": "cell-based", "conditions": "for neuroprotective activity: any of the tested concentrations", "method_in_brief": "as §2"}, "GRP78-NBD [6]": {"target": "T1, GRP78-NBD", "assay": "2D 1H-13C HSQC NMR titration of 13C/15N-Ala labeled C-CDNF with GRP78-NBD", "type": "binding", "conditions": "GRP78-NBD 0-65 µM"}, "[7]": {"conditions": "SEC-SAXS, PBS pH 7.2, 1.5% glycerol, 20 °C"}, "[8]": {"conditions": "MPP+ injury, 4 µM, 48 h, p < 0.0001 vs control"}}, "note": "Where “and” joins values, the source holds several entries; their conditions need not be identical. Equal values may be shown once. Entries after “also recorded” stand apart in the source; their conditions may differ. Starred links: 1 amine or outer side, 2 acyl side, 3 side chain; linkers in the order of their positions; H or OH if unused. Positions of bridges follow the written chain, without caps; N, C: chain ends. Non-standard residues stand in square brackets, D forms with d. Ala(13C3,15N) = 13C3,15N-labelled alanine, [13CH3][13C@H]([15NH][*:1])[13C](=O)[*:2]"}
{"molecule": "CDNF: Cerebral dopamine neurotrophic factor, CDNFWT (aa 25-187), expressed in E. coli", "values": [{"measurement": "complex formation with GRP78-NBD", "setting": "GRP78-NBD [1]; shift of SEC-SAXS elution peak to earlier elution, excess ligand", "result": "formed a complex with GRP78-NBD"}]}
{"molecule": "GRP78-NBD: nucleotide-binding domain of GRP78 (aa 26-382), expressed in E. coli", "values": [{"measurement": "Dmax (PDDF/P(r) analysis)", "setting": "GRP78-NBD [1]; [7]", "result": "6.5 nm and 6.5 ± 0.2 nm"}, {"measurement": "Rg (Guinier Analysis)", "setting": "GRP78-NBD [1]; [7]", "result": "2.2 nm and 2.2 ± 0.1 nm"}, {"measurement": "Envelope volume (ab initio modeling, Dammif)", "setting": "GRP78-NBD [1]; from SEC-SAXS data", "result": 83, "unit": "nm^3"}]}
{"molecule": "C[n+]1ccc(-c2ccccc2)cc1", "note": "[MPP^+, 1-methyl-4-phenyl-pyrididium, reference compound]", "values": [{"measurement": "increase of nucleus-localized ATF6 from control cells", "setting": "nucleus-localized ATF6; [8]", "result": "79.5 ± 6.2"}, {"measurement": "increase of S724 phosphorylated IRE1α from control cells", "setting": "phosphorylated IRE1α; [8]", "result": "81.0 ± 5.0", "unit": "%"}, {"measurement": "increase of nucleus-localized ATF4 from control cells", "setting": "nucleus-localized ATF4; [8]", "result": "42.1 ± 6.1"}]}
{"molecule": "MANF: mesencephalic astrocyte-derived neurotrophic factor (protein, UniProt P55145 25-182, looked up) Mesencephalic …: LRPGDCEVCISYLGRFYQDLKDRDVTFSPATIENELIKFCREARGKENRLCYYIGATDDAATKIINEVSKPLAHHIPVEKICEKLKKKDSQICELKYDKQIDLSTVDLKKLRVKELKKILDDWGETCKGCAEKSDYIRKINELMPKYAPKAASARTDL", "values": [{"measurement": "binding to GRP78 nucleotide-binding domain", "setting": "GRP78-NBD [2]", "result": "binds to the regulatory, nucleotide-binding domain of GRP78 via its C-terminal domain"}]}
{"molecule": "C-CDNF-MT1 (protein, disulfide 32-35) peptide: KYEKTLDLASVDLRKMRVAELKQILHSWGEECRACAAATDYVNLIQELAPKYAATHPKTEL", "values": [{"measurement": "maximal reduction of aSyn aggregation from MPP+ model effect", "setting": "[3]; maximal effect over tested concentrations (5-500 nM), p = 0.4382", "result": "21.2 ± 5.9", "unit": "%"}, {"measurement": "binding to GRP78-NBD (spectral shift), in words", "setting": "GRP78-NBD [4]", "result": "do not bind to GRP78-NBD"}, {"measurement": "neuroprotective activity", "setting": "[5]; MPP+ 48 h", "result": "did not show any neuroprotective activity"}, {"measurement": "maximal increase of dopamine neuron survival from MPP+ model effect", "setting": "[5]; maximal effect over tested concentrations (5-500 nM), p = 0.9771", "result": "13.6 ± 6.7", "unit": "%"}, {"measurement": "UPR modulating effect on IRE1α pathway", "setting": "phosphorylated IRE1α", "result": "nearly completely lost the UPR modulating effect"}, {"measurement": "UPR modulating effect on PERK/ATF4 pathway", "setting": "nucleus-localized ATF4", "result": "nearly completely lost the UPR modulating effect"}]}
{"molecule": "C-CDNF-MT2: C-CDNF mutant E156/157/163A (disulfide 32-35) peptide: KYEKTLDLASVDLRKMRVAELKQILHSWGAACRACAAKTDYVNLIQELAPKYAATHPKTEL", "values": [{"measurement": "activity in neuroprotection or aSyn aggregation", "setting": "[3]; all three tested concentrations, compared to wild-type C-CDNF", "result": "very low activity in neuroprotection or aSyn aggregation"}, {"measurement": "binding to GRP78-NBD (spectral shift), in words", "setting": "GRP78-NBD [4]", "result": "do not bind to GRP78-NBD"}, {"measurement": "neuroprotective activity", "setting": "[5]; MPP+ 48 h", "result": "did not show any neuroprotective activity"}, {"measurement": "UPR modulating effect on IRE1α pathway", "setting": "phosphorylated IRE1α", "result": "nearly completely lost the UPR modulating effect"}, {"measurement": "UPR modulating effect on PERK/ATF4 pathway", "setting": "nucleus-localized ATF4", "result": "nearly completely lost the UPR modulating effect"}]}
{"molecule": "C-CDNF-MT3 (protein, disulfide 32-35) KYEKTLDLASVDLRKMRVAELKQILHSWGEECAACAEATDYVNLIQELAPKYAATHPKTEL", "values": [{"measurement": "reduction in aSyn aggregation, change from MPP+ model effect", "setting": "[3]; 500 nM, MPP+ 48 h, p = 0.0073", "result": "−42.1 ± 7.7", "unit": "%"}, {"measurement": "ATF6 pathway modulating activity", "setting": "nucleus-localized ATF6; 5-500 nM", "result": "dose-dependent effect"}, {"measurement": "binding to GRP78-NBD (spectral shift), in words", "setting": "GRP78-NBD [4]", "result": "impaired binding to GRP78-NBD; also recorded: weak binding to GRP78-NBD"}, {"measurement": "increase of dopamine neuron survival from MPP+ model effect", "setting": "[5]; 500 nM, MPP+ 48 h, p = 0.0878", "result": "40.3 ± 8.4", "unit": "%"}, {"measurement": "neuroprotective activity", "setting": "[5]; MPP+ 48 h", "result": "reduced potency in the neuroprotection assay"}, {"measurement": "decrease in phospho-IRE1α", "setting": "phosphorylated IRE1α; 500 nM, p = 0.0003", "result": "67.2 ± 6.0", "unit": "%"}, {"measurement": "UPR modulating activity", "setting": "phosphorylated IRE1α; 5 and 50 nM", "result": "loss of UPR modulating activity"}, {"measurement": "decrease in nuclear ATF4", "setting": "nucleus-localized ATF4; 500 nM, p = 0.0498", "result": "55.3 ± 8.2", "unit": "%"}]}
{"molecule": "^13C/^15N-Ala-labeled C-CDNF: C-CDNF with labeled alanine residues A135, A145, A162, A175, A179, A180 (disulfide 32-35) peptide: KYEKTLDL[Ala(13C3,15N)]SVDLRKMRV[Ala(13C3,15N)]ELKQILHSWGEECRAC[Ala(13C3,15N)]EKTDYVNLIQEL[Ala(13C3,15N)]PKY[Ala(13C3,15N)][Ala(13C3,15N)]THPKTEL", "values": [{"measurement": "effect of GRP78-NBD titration on Ala methyl groups", "setting": "GRP78-NBD [6]", "result": "The three well-resolved methyl groups of A145, A162 and A175 are clearly affected; also recorded: A179 and A180 do not display any clear effects"}]}
